In ChEMBL document CHEMBL4190353, “Synthesis, structure-activity relationships and preliminary mechanism of action of novel water-soluble 4-quinolone-3-carboxamides as antiproliferative agents” (Eur J Med Chem, 2017):
Calls of active or inactive are those of the source. The rule behind the calls is not given here.

Columns and labels:
[1] = tested on: HCT-116; assay: Cytotoxicity against human HCT116 cells assessed as reduction in cell viability incubated for 24 hrs by MTT assay; assay type: functional, cell-based; details: HCT-116, 24 h
Summary of the method: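 Cells were kept in McCoy's 5A with 10% fetal bovine serum, streptomycin and 100 units·mL⁻¹ penicillin at 37 °C under 5% CO₂/95% air. Viability was read by MTT optical density. IC50 is the concentration that lowers optical density by 50% relative to untreated cells. Values are means with SD of at least three independent determinations.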

[2] = tested on: HCT-116; assay: Cytotoxicity against human HCT116 cells assessed as reduction in cell viability incubated for 24 hrs by CCK8 assay; assay type: functional, cell-based
Summary of the method: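 Cells were seeded at 3×10^4 per well, grown 24 h, then exposed to increasing concentrations for 24 h. CCK-8 reagent was added for 1 h at 37 °C and absorbance was read at 450 nm. Cells were kept in McCoy's 5A with 10% FBS, and n=3.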

[3] = tested on: HCT-116; assay: Induction of apoptosis in Bax-/- human HCT116 cells assessed as increase in cleaved PARP level incubated for 48 hrs by Western blot method; assay type: functional, cell-based
Summary of the method: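 Lysates were made in SDS buffer (2% SDS, 50 mM Tris-HCl pH 6.8) and quantified by BCA. Equal protein was run on 10% SDS-PAGE and transferred to PVDF. Membranes were blocked in 5% milk, probed overnight at 4 °C for cleaved PARP (1:1000) with GAPDH (1:5000), and detected with HRP secondary antibody and ECL.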

[4] = tested on: HCT-116; assay: Induction of apoptosis in p53-/- human HCT116 cells assessed as late apoptotic cells level at 4 uM incubated for 48 hrs by Annexin V-FITC/PI staining based cytometry (reference value: 0.1%); assay type: functional
Summary of the method: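 HCT116 p53-/- cells (Vogelstein line) in McCoy's 5A with 10% FBS, 37 °C, 5% CO2. Seeded at 5×10^5 in 6-well plates, treated with vehicle or 4 μM at 80% confluence. After treatment, trypsinised, washed twice in ice-cold PBS pH 7.4, and stained in binding buffer with Annexin V-FITC and PI for 15 min at room temperature in the dark. Read by flow cytometry.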

[5] = tested on: HCT-116; assay: Induction of apoptosis in Bax-/- human HCT116 cells assessed as viable cells level at 4 uM incubated for 48 hrs by Annexin V-FITC/PI staining based cytometry (reference value: 95.2%); assay type: functional
Summary of the method: (§1)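 Cells were plated at 5×10^5 per well and treated once 80% confluent. After trypsinisation and two washes in ice-cold PBS (pH 7.4), cells were stained with Annexin V-FITC and PI for 15 min at room temperature in the dark. Analysis was by flow cytometry. The legend gives vehicle or 4 µM for the p53-/- and Bax-/- lines.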

[6] = tested on: HCT-116; assay: Induction of apoptosis in Bax-/- human HCT116 cells assessed as early apoptotic cells level at 4 uM incubated for 48 hrs by Annexin V-FITC/PI staining based cytometry (reference value: 4.4%); assay type: functional; summary of the method: as §1
[7] = tested on: HCT-116; assay: […] of ROS generation in human HCT116 cells pre-treated with 7.5 mM L-NAC for […] followed by 8 uM compound addition and further incubated for 24 hrs by H2DCFDA dye based flow cytometry; assay type: functional, cell-based
Summary of the method: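 HCT116 cells pre-treated 5 h with H2O, 7.5 mM L-NAC or 7.5 mM GSH, then exposed to compound for 24 h. Cells collected, washed twice in PBS, and resuspended in serum-free McCoy's 5A with 10 nM H2DCFDA for 20 min at 37 °C in the dark. After two PBS washes, relative ROS measured by flow cytometry.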

[8] = tested on: HCT-116; assay: Cytotoxicity in human HCT116 cells assessed as reduction in cell viability pre-treated with 7.5 mM GSH followed by 16 to 32 uM compound addition and further incubated for 24 hrs by CCK8 assay; assay type: functional, cell-based
Summary of the method: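 HCT116 cells were pretreated with H2O, 7.5 mM L-NAC or 7.5 mM GSH, then exposed to 4, 16 or 32 µM for 24 h. Viability was read by CCK-8, with 1 h reagent incubation at 37 °C and absorbance at 450 nm. n=3.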

With CCN(CC)CCCNC(=O)c1cn(CCCc2ccccc2)c2cc(Cl)ccc2c1=O.Cl the IC50 [1] was 5.79 µM, the “growth inhibition (GI)” value [2] was “Dose-dependent effect” and the IC50 ([2]; HCT-116, 24 h) was 5.79 µM. For the same molecule, the Activity [3] was “Active”, the Activity [4] was 1.3% and the Activity [5] was 71.5%. The Activity [6] was 25.6%, the inhibition [7] was “inactive” and the Activity [8] was “inactive”.
